Experimental data collected from several papers.
Each line is one published result; the experiments were not run side by side.
HRH2: Histamine H2 receptor (HRH2, Homo sapiens, UniProt P25021)
MAOA: Amine oxidase [flavin-containing] A (MAOA, Homo sapiens, UniProt P21397)
PRMT3: Protein arginine N-methyltransferase 3 (PRMT3, Homo sapiens, UniProt O60678)
CDKL2: Cyclin-dependent kinase-like 2 (CDKL2, Homo sapiens, UniProt Q92772)
LDHA: L-lactate dehydrogenase A chain (LDHA, Homo sapiens, UniProt P00338)

SMILES	target	assay	conditions	inhibition [%]
Oc1cccc(Nc2nc(-c3ccc(F)cc3F)cs2)c1	HRH2	cell-free assay	10 µM	-33.9
O=C(Nc1ccc([N+](=O)[O-])cc1Cl)c1cc2ccccc2s1	MAOA	enzyme activity, inhibitor	1 µM, 20 min	11
N=C(NCCCSC[C@H]1O[C@@H](n2cnc3c(NCCCc4ccccc4)ncnc32)[C@H](O)[C@@H]1O)NC1CCCC1	PRMT3	enzyme activity, inhibitor, fluorescence	10 µM	-23.3
CN1CC(Oc2cnc(C#N)cc2-c2ccn3nc(NC(=O)C4CC4)cc3c2)C1	CDKL2	enzyme activity, inhibitor	1 µM	-18
CCN(c1cc(C#CCN2CCOCC2)cc(C(=O)NCc2c(C)cc(C)[nH]c2=O)c1C)[C@H]1CC[C@H](N(C)CCOC)CC1	PRMT3	enzyme activity, inhibitor	1 µM	10
O=C(Nc1ccccc1)c1ccccc1O	MAOA	enzyme activity, inhibitor	1 µM, 20 min	28
O=C(c1ccc(Cl)cc1)N(Cc1ccccc1)C1CCCCC1	Vasoactive intestinal polypeptide receptor 1 (VIPR1, Homo sapiens, UniProt P32241)	cell-free assay	10 µM	-0.7
CCCNc1nc2ccccc2n1Cc1ccc(Cl)cc1	Translocator protein (Tspo, Rattus norvegicus, UniProt P16257)	cell-free assay	10 µM	49.2
Cc1cc([N+](=O)[O-])ccc1NC(=O)c1ccc2c(c1)OCO2	MAOA	enzyme activity, inhibitor	1 µM, 20 min	7
Nc1ncnc2c1ncn2[C@@H]1O[C@H](CSCCNC(=O)NCc2ccccc2)[C@@H](O)[C@H]1O	Protein arginine N-methyltransferase 5 (PRMT5, Homo sapiens, UniProt O14744)	enzyme activity, inhibitor, radiometric	10 µM	> 95
O=C1N=C(N2CCCCN2)S/C1=C\c1ccc(F)cc1O	Kappa-type opioid receptor (Oprk1, Rattus norvegicus, UniProt P34975)	ligand displacement, radioligand	10 µM	11
COc1cc([N+](=O)[O-])ccc1NC(=O)c1cc(Cl)ccc1O	MAOA	enzyme activity, inhibitor	1 µM, 20 min	9
COc1cc(NC(C)=O)c(Cl)cc1C(=O)Nc1nccs1	HRH2	cell-free assay	10 µM	-21.7
COC(=O)CN=c1scc(-c2ccccc2)n1-c1ccccc1	LDHA	enzyme activity, inhibitor, fluorescence	100 µM, pH 7.2	33
COc1cc([N+](=O)[O-])ccc1NC(=O)c1ccc(Cl)cc1	MAOA	enzyme activity, inhibitor	1 µM, 20 min	2
CC[C@H](C)[C@H](NC(=O)[C@H](CCC(N)=O)NC(=O)[C@H](CC(C)C)NC(=O)[C@H](CCSC)NC(=O)[C@H](CCCCN)NC(=O)[C@H](CO)NC(=O)[C@H](CO)NC(=O)[C@H](CCSC)NC(=O)[C@H](CC(C)C)NC(=O)[C@H](CC(N)=O)NC(=O)[C@@H](NC(=O)[C@@H](NC(=O)[C@H](CO)NC(=O)[C@H](CC(C)C)NC(=O)[C@H](CS)NC(=O)[C@H](CCCNC(=N)N)NC(=O)[C@H](CC(=O)O)NC(=O)[C@H](Cc1c[nH]c2ccccc12)NC(=O)[C@H](Cc1ccccc1)NC(=O)[C@H](C)NC(=O)[C@H](CCC(=O)O)NC(=O)[C@@H](N)CCCCN)C(C)C)[C@@H](C)CC)C(=O)N[C@@H](CC(N)=O)C(=O)N[C@@H](C)C(=O)O	Cyclin-dependent kinase 5, with p25 (CDK5, Homo sapiens, UniProt Q00535)	enzyme activity, inhibitor, radiometric	1 µM	0
C#CCNC(=N)NCCCSC[C@H]1O[C@@H](n2cnc3c(NCCCc4ccccc4)ncnc32)[C@H](O)[C@@H]1O	PRMT3	enzyme activity, inhibitor, fluorescence	10 µM	6.56
N#Cc1ccc2c(ccn2CCC2CCN(C(=O)OC(C(F)(F)F)C(F)(F)F)CC2)c1	Fatty-acid amide hydrolase 1 (Faah, Rattus norvegicus, UniProt P97612)	enzyme activity, inhibitor	10 µM	45
N=C(NCCCSC[C@H]1O[C@@H](n2cnc3c(NCCCc4ccccc4)ncnc32)[C@H](O)[C@@H]1O)NC1CC1	PRMT3	enzyme activity, inhibitor, fluorescence	10 µM	-8.93
CCN(CC)CCNC(=O)c1c(C)[nH]c(/C=C2\C(=O)Nc3ccc(F)cc32)c1C	CDKL2	binding, competition with immobilised ligand	10 µM	92
N=C(NCCCSC[C@H]1O[C@@H](n2cnc3c(NCCCc4ccccc4)ncnc32)[C@H](O)[C@@H]1O)NCc1ccccc1	PRMT3	enzyme activity, inhibitor, fluorescence	10 µM	-4.37
CC(C)CCN[C@@H]1C[C@@H](c2ccc(Cl)c(Cl)c2)c2ccccc21 (relative stereo)	Glutathione reductase, mitochondrial (GSR, Homo sapiens, UniProt P00390)	enzyme activity, inhibitor	25 µM	< 12
N#Cc1ccc(NC(=O)c2ccc3c(c2)OCO3)cc1	MAOA	enzyme activity, inhibitor	1 µM, 20 min	38
CNC(=O)c1cc(Oc2ccc(NC(=O)Nc3ccc(Cl)c(C(F)(F)F)c3)cc2)ccn1	Ribosomal protein S6 kinase alpha-1 (Rps6ka1, Rattus norvegicus, UniProt Q63531)	enzyme activity, inhibitor	10 µM	19
O=C(Nc1ccc([N+](=O)[O-])cc1Cl)c1ccc2ccccc2c1O	MAOA	enzyme activity, inhibitor	1 µM, 20 min	-4
COC(=O)CN=c1scc(-c2ccccc2)n1-c1ccccc1C	LDHA	enzyme activity, inhibitor, fluorescence	100 µM, pH 7.2	43
N=C(NCCCSC[C@H]1O[C@@H](n2cnc3c(NCCCc4ccccc4)ncnc32)[C@H](O)[C@@H]1O)NC1CCCCC1	PRMT3	enzyme activity, inhibitor, fluorescence	10 µM	-5.11
O=C(Nc1ccc([N+](=O)[O-])cc1Cl)c1ccc2ccccc2c1	MAOA	enzyme activity, inhibitor	1 µM, 20 min	11
